The values that follow come from PMC6178240 (Molecular Therapy. Nucleic Acids, 2018).

Where two headings read alike, the source gives them in different places.

In data set [1] the test system is PIK3CB protein. The experiment in a line: PIK3CB protein level by western blot in U87MG cells. The settings on record: 72-hr treatment, normalized with GAPDH. Type of data set: cell-based, human.
Data set [2] relates to orthotopic U87MG-Luc glioblastoma. The experiment in a line: Survival monitoring assay. The data set is classed as in vivo, nude mice. The settings on record: 3 nmol/20 g mixed with Gelofusine (4 mg/20 g) i.v. at 48-hr interval; for median survival time: n = 5. Summed up:
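Fifteen orthotopic U87MG-Luc nude mice were randomised into 3 groups (2 male, 3 female each). Each received saline, scrambled conjugate or test conjugate (3 nmol/20 g) i.v. every 48 hr, all mixed with Gelofusine (4 mg/20 g). Body weight was recorded daily and IVIS luminescence on days 0, 7 and 28. Mice were sacrificed at 40% loss of primary body weight.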

Data set [3] shares this test system. The experiment in a line: In vivo anti-tumor effects. Details: species or system nude mice. To be noted: 12 times over a 24-hr interval, after 12 days; for tumor growth (luminescence intensity) versus saline: 1 nmol/20 g i.v., n = 5 per group. Summed up:
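U87MG-Luc cells (3 × 10⁵ in 3 μL ice-cold PBS) were implanted stereotaxically into BALB/c nude mice (2 mm right of bregma, 3 mm deep). Dosing began once IVIS detected tumours. Twenty mice were randomised into 4 groups (2 male, 3 female each). Groups were saline, scrambled 1 nmol/20 g, or test 0.5 or 1 nmol/20 g, i.v. 12 times at 24-hr intervals. IVIS luminescence was read on days 0, 7 and 12, then excised brains were imaged.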

The subject of data set [4] is U87MG cells. The experiment in a line: Cellular uptake by flow cytometry. Type of data set: cell-based, human. In outline:
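U87MG cells were exposed to Cy5-labelled conjugate at 100, 200, 400 or 600 nM, or Cy5-labelled comparators at 600 nM, in Opti-MEM for 12 hr at 37°C. Cells were trypsinised, washed twice in PBS, resuspended, and Cy5 was read by flow cytometry. Receptor blocking used pre-treatment with excess unconjugated biRGD peptide.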
(In general: A flow cytometer gives signals particle by particle.)

For data set [5], the system named is orthotopic U87MG-Luc glioblastoma. The experiment in a line: Immunofluorescence analysis of frozen brain sections. Type of data set: in vivo, nude mice. To be noted: 1 nmol/20 g i.v., confocal. Summed up:
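Orthotopic U87MG-Luc nude mice received a single i.v. dose of Cy5-labelled siRNA (1 nmol/20 g). Brains taken from the imaging study were frozen at –80°C and sectioned. Sections were stained for CD31 (vessels) and with DAPI, then imaged by confocal microscopy (Cy5 ex 640 nm, em 680 nm). Normal brain served as comparison.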

Data set [6] relates to HeLa cells. As to the kind of experiment: Cellular uptake by flow cytometry. Type of data set: cell-based. To be noted: HeLa (αvβ3-negative), 600 nM, Opti-MEM, 12 h, 37°C, Cy5 flow cytometry.
Data set [7] deals with orthotopic U87MG-Luc glioblastoma. As to the kind of experiment: In vivo distribution assay. Details: species or system nude mice. In outline:
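Orthotopic U87MG-Luc nude mice received a single i.v. dose (1 nmol/20 g) of Cy5-labelled conjugate, conjugate plus Gelofusine (4 mg/20 g), unconjugated Cy5-siRNA, or monovalent comparator. Whole-body IVIS Cy5 imaging (ex 640 nm, em 680 nm) was done at 12, 24, 36 and 48 hr. At 24 hr some mice were sacrificed and their tumours and major organs imaged ex vivo.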

Data set [8] deals with U87MG cells. The experiment in a line: Confocal fluorescence microscopy of intracellular distribution. Type of data set: cell-based, human. To be noted: for intracellular distribution (Cy5, confocal): Opti-MEM. In outline: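 U87MG cells were exposed to Cy5-labelled molecules at 600 nM in Opti-MEM for 12 hr at 37°C, with or without prior blocking using excess biRGD peptide. Cells were PBS-washed, fixed in 4% paraformaldehyde for 15 min at room temperature, stained with anti-TGN46 and an Alexa Fluor 488 secondary, then imaged by confocal microscopy.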

The nature of data set [9]: Serum stability assay. The settings on record: 5 μL 20 μM mixed with 5 μL mouse serum, 37°C, 1.2% agarose gel. Type of data set: in vitro ADME.
Data set [10] concerns U87MG cells. As to the kind of experiment: Cell apoptosis analysis, Annexin V-FITC/PI flow cytometry. Type of data set: cell-based, human. The settings on record: 72 hr post-treatment. Summed up: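 U87MG cells attached 24 hr, then exposed to the test conjugate (100, 200, 400 or 600 nM) or scrambled conjugate (600 nM) in serum-free Opti-MEM for 24 hr; untreated control. 10% serum was then added and cells held 72 hr. Apoptosis was measured by Annexin V-FITC/PI staining per kit and read on a flow cytometer as apoptosis rate.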

In data set [11] the test system is PIK3CB protein. The data set is classed as in vivo, human.
Data set [12] is described as follows: Immunogenicity evaluation, serum cytokines by ELISA. Type of data set: in vivo, BALB/c mice. To be noted: 5nmol/20 g single injection, serum at 6hr. Summed up: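 Immunocompetent BALB/c mice (4–6 weeks, ~20 g) got a single injection of saline or test conjugate (5 nmol/20 g), alone or mixed with Gelofusine (4 mg/20 g). Serum was collected at 6 hr, and IL-6, IFN-β and TNF-α were measured by ELISA kit.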
On the technique in general: In an ELISA, binding on a coated surface is turned into a signal by an enzyme label.

A short description of data set [13]: Hepatotoxicity, serum ALT. Details: species or system nude mice. The settings on record: serum from in vivo anti-tumor assay. Summed up:
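Serum came from orthotopic U87MG-Luc nude mice in the anti-tumour study. Dosing was saline, scrambled conjugate 1 nmol/20 g, or test conjugate 0.5 or 1 nmol/20 g, given i.v. 12 times at 24-hr intervals. Serum was collected after sacrifice on day 12. ALT was measured on an automated chemistry analyser following the manufacturer's instructions.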

For data set [14], the system named is PIK3CB mRNA. As to the kind of experiment: PIK3CB mRNA level by qRT-PCR in U87MG cells. To be noted: no transfection agent, 48 hr, normalized with GAPDH. The data set is classed as cell-based, human.
In data set [15] the test system is U87MG cells. The experiment in a line: Transwell migration assay. The data set is classed as cell-based, human. To be noted: 100-600 nM, 48-hr treatment, Matrigel-coated 8-μm inserts, migration 24 hr. In outline: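 U87MG cells were exposed to test conjugate (100–600 nM) or scrambled conjugate (600 nM) in serum-free Opti-MEM for 24 hr, then held 48 hr with 10% serum. Cells (5 × 10⁴ in serum-free DMEM) were placed on Matrigel-coated (2 mg/mL) 8-μm inserts, with 10% FBS DMEM below, and allowed to migrate 24 hr. Crystal-violet-stained cells were counted in five random fields.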

In data set [16] the test system is kidneys. The experiment in a line: Histopathological evaluation of kidneys. The settings on record: 1 nmol/20 g i.v., 12 times over a 24-hr interval, H&E. The data set is classed as in vivo, nude mice. Summed up: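 Kidneys from orthotopic U87MG-Luc nude mice dosed i.v. 12 times at 24-hr intervals were used. Tissues were fixed at once in 4% paraformaldehyde, paraffin-embedded, cut into 5-μm sections and stained with H&E for histology.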

In data set [17] the test system is orthotopic U87MG-Luc glioblastoma. As to the kind of experiment: ki67 staining and TUNEL assay of tumor sections. The data set is classed as in vivo, nude mice. Summed up:
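Tumours from the anti-tumour study were used (saline, scrambled 1 nmol/20 g, or test 0.5 or 1 nmol/20 g, i.v. 12 times at 24-hr intervals). They were fixed in 4% paraformaldehyde, paraffin-embedded and cut into 5-μm sections. Sections were stained by Ki67 immunohistochemistry and TUNEL kit. Results were expressed as Ki67-positive/total cells and apoptotic index (TUNEL-positive/total cells).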

Data set [18] deals with PIK3CB mRNA. The experiment in a line: In vivo silencing, PIK3CB mRNA in tumor by qRT-PCR. Set-up: species or system human. The settings on record: versus saline and biRGD-siNC. On the technique in general: Real-time PCR tracks product formation cycle by cycle.
[19] abbreviates: 0.5 nmol/20 g i.v. x12, versus saline and biRGD-siNC.
Setting [20] is: 1 nmol/20 g i.v. x12, versus saline and biRGD-siNC.

“[cyclo(Arg-Gly-Asp-D-Phe-Lys)-Ahx]2-Glu-PEG-MAL (bicyclic or more) [biRGD-siNC, reference compound]”: the “PIK3CB protein level, remaining amount” value in data set [1] (600 nM) is “almost no effect”. Moreover, in data set [2], the “course of body weight” value is recorded as “rapid decrease in body weight” and the median survival time is recorded as 23 days. For the same substance, the “tumor growth (luminescence intensity) versus saline” value in data set [3] is given as “no significant difference”.

As for “[cyclo(Arg-Gly-Asp-D-Phe-Lys)-Ahx]2-Glu-PEG-MAL (bicyclic or more) [biRGD-siNC-Cy5]”, the “uptake after blocking integrin αvβ3 receptors” value in data set [4] (U87MG pre-treated with 1 μM unconjugated biRGD peptide, 37°C, 1 hr) is “inhibited”. Also, the “uptake relative to cRGD-siNC-Cy5” value in data set [4] (U87MG, 600 nM, 12 hr, Cy5 flow cytometry) is “approximately twice”. The cellular uptake entry is reported as “enhanced cellular uptake that increased progressively” in data set [4] (U87MG, 100 to 600 nM, Opti-MEM, 12 hr, 37°C, Cy5 flow cytometry) and “no uptake” in data set [6]. The saturation of uptake result in data set [4] (U87MG, tested range 100 to 600 nM) is on record as “No evidence of saturation of uptake”. For the same substance, the “Cy5 signal in sections of GBM-bearing brain tissues” value in [5] (CD31 staining) was “significantly higher”. Moreover, the “Cy5 signal in sections of normal brain tissues” value in [5] was “little”. Besides, the “time of peak Cy5 fluorescence intensity of orthotopic GBM” value in data set [7] (1 nmol/20 g i.v. single dose, IVIS) turned out to be 24 h. Also, the “Cy5 fluorescence within the tumor and kidneys” value in data set [7] (1 nmol/20 g i.v. single dose, IVIS at 12, 24, and 36 hr) was “high red Cy5 fluorescent expressions”. Besides, the “presence in other main organs (heart, spleen, and lung), ex vivo” value in data set [7] (1 nmol/20 g i.v., organs excised at 24 hr) is “not found”. The “ex vivo targeting of GBM-bearing brain tissue” value in data set [7] (1 nmol/20 g i.v., organs excised at 24 hr, ex vivo Cy5 imaging) is “specifically target the GBM-bearing brain tissue”. Moreover, in data set [8] (U87MG blocked with biRGD (1 μM)), the “intracellular distribution after pre-treating with excess biRGD peptide” value was “inhibited”. In data set [8] (U87MG, 600 nM), the “intracellular distribution (Cy5, confocal)” value is “substantial uptake and wide distribution in the cell”. Also, the “subcellular localization versus trans-Golgi marker TGN46” value in data set [8] (U87MG, 600 nM, anti-TGN46/Alexa Fluor 488) is given as “substantial overlap with TGN46 protein”.

In the case of “[cyclo(Arg-Gly-Asp-D-Phe-Lys)-Ahx]2-Glu-PEG-MAL (bicyclic or more) [biRGD-siPIK3CB]”, the “PIK3CB protein level, remaining amount” value in data set [1] (400 nM) is on record as “about 70%”; in [1] (600 nM), “about 60%”. Besides, the “degradation in mouse serum at 96 hr” value in data set [9] (96 hr) is “low degradation”. Also, the results for the apoptosis rate in data set [10] (400 nM) and in data set [10] (600 nM) were 15.14% and 20.76%, respectively. Moreover, the “PIK3CB protein level in tumor (immunohistochemistry)” value in data set [11] (0.5 nmol/20 g i.v. x12) and in data set [11] (1 nmol/20 g i.v. x12) was “remarkably low” in each case. In addition, the “PIK3CB protein level in tumor (western blot)” value in data set [11] (1 nmol/20 g i.v. x12) was “significantly decreased”. For the same substance, the “IFN-β level of the serum versus saline” value in [12] is “no significant difference”. Moreover, in [12], the “IL-6 level of the serum versus saline” value is listed as “no significant difference”. The “TNF-α level of the serum versus saline” value in data set [12] is on record as “no significant difference”. Also, the “ALT level in the serum versus saline” value in data set [13] (mixed with Gelofusine) and in data set [13] (Aeroset Chemistry Analyzer) was “no statistically meaningful difference” throughout. In addition, the “PIK3CB mRNA level, remaining amount” value in [14] (400 nM) is given as “about 60%”; in data set [14] (600 nM), ~50%. Moreover, in [15], the “U87MG cell invasion (transwell migration)” value is on record as “significantly inhibit”. Moreover, the “course of body weight” value in data set [2] was “steady”. In data set [2], this substance had a median survival time of 26 days. In addition, the “pathological sections of kidneys versus saline” value in data set [16] is given as “mild pathological changes in kidneys”. For the same substance, the “apoptotic tumor cells (TUNEL)” value in data set [17] (setting [19]) and in data set [17] (setting [20]) was “obviously higher number” in each case. The “proliferative cells in tumors (ki67)” value in [17] (setting [19]) and in data set [17] (setting [20]) was “obviously decreased” in each case. In [17] (TUNEL), the “number of apoptotic tumor cells, 1 nmol/20 g group relative to 0.5 nmol/20 g group” value is recorded as “about twice”. Besides, in data set [3] (0.5 nmol/20 g i.v.), the “tumor growth (luminescence intensity) versus saline and biRGD-siNC” value was “no significance”. Besides, the “tumor growth (luminescence intensity) versus saline” value in data set [3] is “significant tumor growth inhibition”. Further, the “PIK3CB mRNA expression in tumor” value in data set [18] (0.5 nmol/20 g i.v. x12, qRT-PCR) is recorded as “obviously low expression”; in data set [18] (1 nmol/20 g i.v. x12, qRT-PCR), “obviously low expression”.

As to “cyclo(Arg-Gly-Asp-D-Phe-Lys) (head to tail) [cRGD-siNC-Cy5, reference compound]”, the “intracellular distribution (Cy5, confocal)” value in [8] (U87MG, 600 nM) was “substantial uptake and wide distribution in the cell”.

“siPIK3CB: sense 5′-AC(mC)(mU)G(mU)GGAUACUCAU(mU)A(mA)dTdT-3′, antisense 5′-U(mU)AA(mU)GAGUAUCCA(mC)AG(mG)(mU)dTdT-3′”: in data set [9] (0-96 hr), the “incubation time in mouse serum after which degraded” value was found to be 48 h.
